From ChEMBL document CHEMBL1121953, “Carbon-7 substituted actinomycin D analogues as improved antitumor agents: synthesis and DNA-binding and biological properties” (J Med Chem, 1982) come the findings set out here.

Molecules are shown by their SMILES. Values after ≈ are worked out from the molar mass of the structure shown.

A short description of series [1]: Therapeutic Index measured as the MTD/MED ratio compared to that of compound 3. The conditions noted are these: read-out: Therapeutic index. Put shortly: (§1)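 Therapeutic index is MTD/MED, with ip dosing in 10% dimethyl sulfoxide-saline on a qd 1-4 or q4d 1, 5, 9 schedule. MED is the dose giving a 40% increase in life span over control in P-388-bearing mice. MTD is the LD10 in tumor-free male CDF1 mice (18-23 g) over 21 days, read from a log dose vs. percent mortality plot and averaged over 2-3 experiments.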

Series [2] in a line: Therapeutic Index measured as the MTD/MED ratio compared to that of compound 4. The following applies: read-out: Therapeutic index. Put shortly: as §1
Series [3] in a line: In vitro growth inhibitory activity for effect on melting temperature of DNA was determined. Put shortly:
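DNA thermal denaturation; ΔTm = Tm of DNA-drug complex minus Tm of DNA. Drug 1.4×10⁻⁴ M, DNA (P) 1.4×10⁻³ M in 0.01 M phosphate buffer pH 7.0 with 5×10⁻³ M EDTA and 5% dimethyl sulfoxide.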

For a further series, the species on record is Homo sapiens. The experiment in a line: In vitro growth inhibitory activity against human lymphoblastic leukemia cells. The following applies: read-out: ID50 (the source's name). Type of series: functional. Put shortly: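 CCRF-CEM human lymphoblastic leukemia cells in log-phase growth; compounds dissolved in Me₂SO, final growth medium 1% Me₂SO.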

For the compound `Cc1c2oc3c(C)c(OCC4CO4)cc(C(=O)N[C@@H]4C(=O)N[C@H](C(C)C)C(=O)N5CCC[C@H]5C(=O)N(C)CC(=O)N(C)[C@@H](C(C)C)C(=O)O[C@@H]4C)c3nc-2c(C(=O)N[C@@H]2C(=O)N[C@H](C(C)C)C(=O)N3CCC[C@H]3C(=O)N(C)CC(=O)N(C)[C@@H](C(C)C)C(=O)O[C@@H]2C)c(N)c1=O` (stereo partly drawn), the selectivity ratio in series [1] came out at 72; in series [2], 43. For `Cc1c2oc3c(C)c(OCC(O)CO)cc(C(=O)N[C@@H]4C(=O)N[C@H](C(C)C)C(=O)N5CCC[C@H]5C(=O)N(C)CC(=O)N(C)[C@@H](C(C)C)C(=O)O[C@@H]4C)c3nc-2c(C(=O)N[C@@H]2C(=O)N[C@H](C(C)C)C(=O)N3CCC[C@H]3C(=O)N(C)CC(=O)N(C)[C@@H](C(C)C)C(=O)O[C@@H]2C)c(N)c1=O` (stereo partly drawn), the selectivity ratio in series [1] was 12; in series [2], 6. As for `Cc1c2oc3c(C)c(O)c(N)c(C(=O)N[C@H]4C(=O)N[C@@H](C(C)C)C(=O)N5CCC[C@H]5C(=O)N(C)CC(=O)N(C)[C@H](C(C)C)C(=O)O[C@H]4C)c3nc-2c(C(=O)N[C@@H]2C(=O)N[C@H](C(C)C)C(=O)N3CCC[C@@H]3C(=O)N(C)CC(=O)N(C)[C@@H](C(C)C)C(=O)O[C@@H]2C)cc1=O`, the DNA melting temperature shift (ΔTm) in series [3] came out at 6.7 °C.

In the case of `CCN(CC)C(=O)c1c2nc3c(C(=O)N(CC)CC)ccc(C)c3oc-2c(C)c(=O)c1N`, the IC50 in the series filed under Homo sapiens was about 10 µg/mL (≈ 22.8 µM). Besides, in series [3], the DNA melting temperature shift (ΔTm) was 0 °C. Take `Cc1c2oc3c(C)c(OCC(O)CO)cc(C(=O)N[C@H]4C(=O)N[C@@H](C(C)C)C(=O)N5CCC[C@H]5C(=O)N(C)CC(=O)N(C)[C@@H](C(C)C)C(=O)O[C@H]4C)c3nc-2c(C(=O)N[C@H]2C(=O)N[C@@H](C(C)C)C(=O)N3CCC[C@H]3C(=O)N(C)CC(=O)N(C)[C@@H](C(C)C)C(=O)O[C@H]2C)c(N)c1=O` (stereo partly drawn): the DNA melting temperature shift (ΔTm) in series [3] was 5.1 °C.
